Source: ChEMBL document CHEMBL3244074, “2-Indanpropionic acids: structural leads for prostaglandin F2alpha antagonist development” (J Med Chem, 1979)
Activity calls are given as the source filed them. No cut-off for these calls is given here.

Experiments:
Type in all cases: tissue-based
[1] = biological target: Prostaglandin F2-alpha receptor (Mus musculus) (UniProt P43117); assay: Antagonist activity at prostaglandin F2-alpha receptor in isolated Albino mouse ileum assessed as inhibition of acetylcholine-induced spasmogenic effect at 10^-4 M preincubated for 3 mins followed by acetylcholine challenge relative to control
Procedure, shortened: (§1)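 Mouse ileum came from female albinos (20-25 g) killed by cervical dislocation and was held under 200 mg tension in 37 °C baths for isotonic recording, with 30-min equilibration. A control acetylcholine contraction was obtained, then three washes. Compound was in contact for 3 min before acetylcholine challenge and contraction recording. After 5 min there were three washes and the control response was redetermined.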

[2] = biological target: Prostaglandin F2-alpha receptor (Mus musculus) (UniProt P43117); assay: Antagonist activity at prostaglandin F2-alpha receptor in isolated Albino mouse ileum assessed as inhibition of KCl-induced spasmogenic effect at 10^-4 M preincubated for 3 mins followed by KCl challenge relative to control
Procedure, shortened: (§2)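 Ileum sections were taken from female albino mice (20-25 g) killed by cervical dislocation and mounted in 37 °C baths under 200 mg tension, with isotonic contraction recording after a 30-min equilibration. A control contraction to KCl (54 mM bath) was followed by three washes. Compound was left on the tissue for 3 min, then KCl was re-added and the contraction recorded. After 5 min the tissue was washed three times and the control response repeated.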

[3] = biological target: Prostaglandin F2-alpha receptor (Mus musculus) (UniProt P43117); assay: Antagonist activity at prostaglandin F2-alpha receptor in isolated Albino mouse ileum assessed as inhibition of PGF2alpha-induced spasmogenic effect at 10^-4 M preincubated for 3 mins followed by PGF2alpha challenge relative to control
Procedure, shortened: (§3)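 This used female albino mouse ileum (20-25 g animals, killed by cervical dislocation), recorded isotonically under 200 mg tension at 37 °C after 30-min equilibration. A control PGF2α contraction was obtained and the bath washed three times. Compound was applied for 3 min before PGF2α challenge, and the contraction was recorded. Washing three times after 5 min was followed by a repeat PGF2α control response.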

[4] = biological target: Prostaglandin F2-alpha receptor (Mus musculus) (UniProt P43117); assay: Antagonist activity at prostaglandin F2-alpha receptor in isolated Albino mouse ileum assessed as inhibition of acetylcholine-induced spasmogenic effect at; procedure, shortened: as §1
[5] = biological target: Prostaglandin F2-alpha receptor (Mus musculus) (UniProt P43117); assay: Antagonist activity at prostaglandin F2-alpha receptor in isolated Albino mouse ileum assessed as inhibition of KCl-induced spasmogenic effect at; procedure, shortened: as §2
[6] = biological target: Prostaglandin F2-alpha receptor (Mus musculus) (UniProt P43117); assay: Antagonist activity at prostaglandin F2-alpha receptor in isolated Albino mouse ileum assessed as inhibition of PGF2alpha-induced spasmogenic effect at; procedure, shortened: as §3
[7] = biological target: Prostaglandin F2-alpha receptor (Mus musculus) (UniProt P43117); assay: Antagonist activity at prostaglandin F2-alpha receptor in isolated Albino mouse ileum assessed as inhibition of PGF2alpha-induced spasmogenic effect preincubated for 3 mins followed by PGF2alpha challenge followed by compound washout; procedure, shortened: as §3
[8] = biological target: Prostaglandin F2-alpha receptor (Mus musculus) (UniProt P43117); assay: Antagonist activity at prostaglandin F2-alpha receptor in isolated Albino mouse ileum assessed as inhibition of acetylcholine-induced spasmogenic effect preincubated for 3 mins followed by acetylcholine challenge followed by compound washout; procedure, shortened: as §1
[9] = biological target: Prostaglandin F2-alpha receptor (Mus musculus) (UniProt P43117); assay: Antagonist activity at prostaglandin F2-alpha receptor in isolated Albino mouse ileum assessed as inhibition of KCl-induced spasmogenic effect preincubated for 3 mins followed by KCl challenge followed by compound washout; procedure, shortened: as §2
[10] = biological target: Prostaglandin F2-alpha receptor (Mus musculus) (UniProt P43117); assay: Antagonist activity at prostaglandin F2-alpha receptor in isolated Albino mouse ileum assessed as inhibition of acetylcholine-induced spasmogenic effect at 10^-3 M preincubated for 3 mins followed by acetylcholine challenge relative to control; procedure, shortened: as §1
[11] = biological target: Prostaglandin F2-alpha receptor (Mus musculus) (UniProt P43117); assay: Antagonist activity at prostaglandin F2-alpha receptor in isolated Albino mouse ileum assessed as inhibition of KCl-induced spasmogenic effect at 10^-3 M preincubated for 3 mins followed by KCl challenge relative to control; procedure, shortened: as §2
[12] = biological target: Prostaglandin F2-alpha receptor (Mus musculus) (UniProt P43117); assay: Antagonist activity at prostaglandin F2-alpha receptor in isolated Albino mouse ileum assessed as inhibition of PGF2alpha-induced spasmogenic effect at 10^-3 M preincubated for 3 mins followed by PGF2alpha challenge relative to control; procedure, shortened: as §3
[13] = biological target: Prostaglandin F2-alpha receptor (Mus musculus) (UniProt P43117); assay: Antagonist activity at prostaglandin F2-alpha receptor in isolated Albino mouse ileum assessed as inhibition of PGF2alpha-induced spasmogenic effect at 5X10'-5 M preincubated for 3 mins followed by PGF2alpha challenge relative to control; procedure, shortened: as §3
[14] = biological target: Prostaglandin F2-alpha receptor (Mus musculus) (UniProt P43117); assay: Antagonist activity at prostaglandin F2-alpha receptor in isolated Albino mouse ileum assessed as inhibition of KCl-induced spasmogenic effect at 5X10'-5 M preincubated for 3 mins followed by KCl challenge relative to control; procedure, shortened: as §2
[15] = biological target: Prostaglandin F2-alpha receptor (Mus musculus) (UniProt P43117); assay: Antagonist activity at prostaglandin F2-alpha receptor in isolated Albino mouse ileum assessed as inhibition of acetylcholine-induced spasmogenic effect at 5X10'-5 M preincubated for 3 mins followed by acetylcholine challenge relative to control; procedure, shortened: as §1
[16] = biological target: Prostaglandin F2-alpha receptor (Mus musculus) (UniProt P43117); assay: Antagonist activity at prostaglandin F2-alpha receptor in isolated Albino mouse ileum assessed as inhibition of PGF2alpha-induced spasmogenic effect at 3X10'-5 M preincubated for 3 mins followed by PGF2alpha challenge relative to control; procedure, shortened: as §3
[17] = biological target: Prostaglandin F2-alpha receptor (Mus musculus) (UniProt P43117); assay: Antagonist activity at prostaglandin F2-alpha receptor in isolated Albino mouse ileum assessed as inhibition of acetylcholine-induced spasmogenic effect at 3X10'-5 M preincubated for 3 mins followed by acetylcholine challenge relative to control; procedure, shortened: as §1
[18] = biological target: Prostaglandin F2-alpha receptor (Mus musculus) (UniProt P43117); assay: Antagonist activity at prostaglandin F2-alpha receptor in isolated Albino mouse ileum assessed as inhibition of KCl-induced spasmogenic effect at 3X10'-5 M preincubated for 3 mins followed by KCl challenge relative to control; procedure, shortened: as §2

Prostaglandin F2-alpha receptor (Mus musculus), sequence (P43117 whole entry): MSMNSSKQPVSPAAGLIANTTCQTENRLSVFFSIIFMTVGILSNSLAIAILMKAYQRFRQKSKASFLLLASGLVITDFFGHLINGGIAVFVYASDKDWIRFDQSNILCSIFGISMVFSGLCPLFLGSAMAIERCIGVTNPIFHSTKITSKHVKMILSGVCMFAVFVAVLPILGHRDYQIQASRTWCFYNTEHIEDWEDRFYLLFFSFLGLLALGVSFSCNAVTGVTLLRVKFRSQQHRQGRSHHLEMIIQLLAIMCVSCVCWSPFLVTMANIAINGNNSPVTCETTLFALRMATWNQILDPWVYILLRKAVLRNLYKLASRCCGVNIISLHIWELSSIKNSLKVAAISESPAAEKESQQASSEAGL

inhibition [1]	inhibition [2]	inhibition [3]	inhibition [4]	inhibition [5]	inhibition [6]	inhibition [7]	inhibition [8]	inhibition [9]	inhibition [10]	inhibition [11]	inhibition [12]	inhibition [13] [%]	inhibition [14] [%]	inhibition [15] [%]	inhibition [16] [%]	inhibition [17] [%]	inhibition [18] [%]	SMILES
inactive	inactive	20%	inactive	inactive	inactive	inactive	inactive	inactive	Active	Active	Active	–	–	–	–	–	–	CCCC1(CCC(=O)O)Cc2cc3c(cc2C1)OCO3
inactive	inactive	20%	inactive	inactive	inactive	inactive	inactive	inactive	Active	Active	Active	–	–	–	–	–	–	CCCC1(CCC(=O)O)Cc2ccc(OC)cc2C1=O (centres undefined)
inactive	inactive	20%	inactive	inactive	inactive	inactive	inactive	inactive	Active	Active	Active	–	–	–	–	–	–	CCCC1(CCC(=O)O)Cc2cc3c(cc2C1=O)OCO3 (centres undefined)
70%	70%	Active	Active	Active	Active	inactive	inactive	inactive	Active	Active	Active	90	50	35	80	< 20	40	CCCC1(CCC(=O)O)Cc2cc(OCc3ccccc3)c(OCc3ccccc3)cc2C1=O (centres undefined)
